Reference: ChEMBL document CHEMBL1149327, “Punaglandins, chlorinated prostaglandins, function as potent Michael receptors to inhibit ubiquitin isopeptidase activity” (J Med Chem, 2004)

How the values were obtained:
Format in all cases: functional, cell-based
HCT cell line [1] = assay: Cytotoxicity against wild type p21-l- gene in human colon tumor 116 (HCT 116) cell lines was determined
Summary of the method: (§1)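 HCT 116 wild-type and isogenic p53- or p21-disrupted lines (McCoy's 5A, 10% FBS) seeded at 3.0 × 10^3/well, adhered 24 h, then treated at varying concentrations for 48 h, eight replicates, DMSO controls. Viability by MTS, absorbance 490 nm after 2–3 h, expressed as % of same-plate DMSO control; EC50 fitted from log concentration–response curve; done twice.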

HCT cell line [2] = assay: Cytotoxicity against wild type p21 gene in human colon tumor 116 (HCT 116) cell lines was determined; summary of the method: as §1
HCT cell line [3] = assay: Cytotoxicity against wild type p53 gene in human colon tumor 116 (HCT 116) cell lines was determined; summary of the method: as §1
HCT cell line [4] = assay: Cytotoxicity against wild type p53-l- gene in human colon tumor 116 (HCT 116) cell lines was determined; summary of the method: as §1
RKO [5] = assay: Cytotoxicity against human RKO-E6 cell line; details: RKOE6
Summary of the method: (§2)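 RKO and RKO-E6 cells (DMEM, 10% FBS, 37 °C, 5% CO2) seeded at 5.0 × 10^3/well, adhered 24 h, then exposed to varying concentrations for 48 h, eight replicates, DMSO controls. MTS conversion read at 490 nm after 2–3 h; growth as % of same-plate DMSO control; EC50 from concentration–response curve. Assay run twice.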

RKO [6] = assay: Cytotoxicity against human RKO cell line; summary of the method: as §2

Compound | EC50 (HCT cell line [1]) [nM] | EC50 (HCT cell line [2]) [nM] | EC50 (HCT cell line [3]) [nM] | EC50 (HCT cell line [4]) [nM] | EC50 (RKO [5]) [nM] | EC50 (RKO [6]) [nM]
CCCCC/C=C\C[C@@]1(O)C=C(Cl)C(=O)[C@@H]1[C@@H](OC(C)=O)[C@H](OC(C)=O)[C@H](CCCC(=O)OC)OC(C)=O | 40 | 47 | 40 | 40 | – | –
CCCCC/C=C\C[C@@]1(O)C=C(Cl)C(=O)/C1=C/[C@H](OC(C)=O)[C@H](CCCC(=O)OC)OC(C)=O [PUNAGLANDIN 4] | 280 | 340 | 330 | 350 | 370 | 310
CCCCC/C=C\C[C@@]1(O)C=C(Cl)C(=O)[C@@H]1C[C@H](OC(C)=O)[C@H](CCCC(=O)OC)OC(C)=O | 320 | 330 | 340 | 360 | 470 | 440
CC/C=C/C/C=C\C[C@@]1(O)C=C(Cl)C(=O)/C1=C/[C@H](OC(C)=O)[C@H](CCCC(=O)OC)OC(C)=O | 300 | 290 | 320 | 370 | – | –
